# Test results reported in ChEMBL document CHEMBL4376814, “Novel cyclin-dependent kinase 9 (CDK9) inhibitor with suppression of cancer stemness activity against non-small-cell lung cancer” (Eur J Med Chem, 2019).
# Key:
# [1] = molecular target: T1, CDK4/Cyclin D3 (Homo sapiens) (UniProt P11802+P30281); test: Inhibition of recombinant full-length human CDK4/cyclinD3 at 1 uM using Rb fragment as substrate measured after 40 mins in presence of [gamma33P]ATP by scintillation counting method relative to control; assay type: protein-complex assay
# Summary of the method: (§1)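 Percent inhibition of kinase activity at a single compound concentration, measured by the outsourced Eurofins KinaseProfiler panel. Values are the mean of two independent experiments.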
# NCI-H1299 [2] = test: Antiproliferative activity against human H1299 cells assessed as inhibition of cell viability at 1 uM after 72 hrs by CCK-8 assay relative to control; assay type: functional; conditions: NCI-H1299, 72 h
# Summary of the method: (§2)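 Single-concentration viability screen using CCK-8. Cells were seeded at 3000/well and treated for 72 h. A450 read after 1-4 h with reagent. Percent inhibition calculated against untreated control and blank wells as (Ac−As)/(Ac−Ab)×100%.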
# CDK9/cyclin T1 = CDK9/cyclin T1 (Homo sapiens, UniProt P50750); test: Inhibition of recombinant full-length human CDK9/cyclinT1 using KTFCGTPEYLAPEVRREPRILSEEEQEMFRDFDYIADWC peptide as substrate measured after 40 mins in presence of [gamma33P]ATP by scintillation counting method; assay type: protein-complex assay
# Summary of the method: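 IC50 against CDK9/cyclin T1, determined by the outsourced Eurofins KinaseProfiler service. Values are the mean of two independent experiments.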
# NCI-H1299 [3] = test: Antiproliferative activity against human H1299 cells assessed as inhibition of cell viability at 10 uM after 72 hrs by CCK-8 assay relative to control; assay type: functional; conditions: NCI-H1299, 72 h; summary of the method: as §2
# [4] = molecular target: T2, CDK6/cyclin D3 (Homo sapiens) (UniProt P30281+Q00534); test: Inhibition of recombinant full-length human CDK6/cyclinD3 at 1 uM using histone H1 as substrate measured after 40 mins in presence of [gamma33P]ATP by scintillation counting method relative to control; assay type: protein-complex assay; summary of the method: as §1
# A549 [5] = test: Antiproliferative activity against human A549 cells assessed as inhibition of cell viability at 10 uM after 72 hrs by CCK-8 assay relative to control; assay type: functional; conditions: A549, 72 h; summary of the method: as §2
# [6] = molecular target: T3, CDK9/cyclin T1 (Homo sapiens) (UniProt O60563+P50750); test: Inhibition of recombinant full-length human CDK9/cyclinT1 at 1 uM using KTFCGTPEYLAPEVRREPRILSEEEQEMFRDFDYIADWC peptide as substrate measured after 40 mins in presence of [gamma33P]ATP by scintillation counting method relative to control; assay type: protein-complex assay; summary of the method: as §1
# A549 [7] = test: Antiproliferative activity against human A549 cells assessed as inhibition of cell viability at 1 uM after 72 hrs by CCK-8 assay relative to control; assay type: functional; conditions: A549, 72 h; summary of the method: as §2
# [8] = molecular target: T3, CDK9/cyclin T1 (Homo sapiens); test: Inhibition of recombinant full-length human CDK9/cyclinT1 at 500 nM using KTFCGTPEYLAPEVRREPRILSEEEQEMFRDFDYIADWC peptide as substrate measured after 40 mins in presence of [gamma33P]ATP by scintillation counting method relative to control; assay type: protein-complex assay; summary of the method: as §1
# [9] = molecular target: T1, CDK4/Cyclin D3 (Homo sapiens); test: Inhibition of recombinant full-length human CDK4/cyclinD3 at 500 nM using Rb fragment as substrate measured after 40 mins in presence of [gamma33P]ATP by scintillation counting method relative to control; assay type: protein-complex assay; summary of the method: as §1
# [10] = molecular target: T2, CDK6/cyclin D3 (Homo sapiens); test: Inhibition of recombinant full-length human CDK6/cyclinD3 at 500 nM using histone H1 as substrate measured after 40 mins in presence of [gamma33P]ATP by scintillation counting method relative to control; assay type: protein-complex assay; summary of the method: as §1
# HepG2 [11] = test: Antiproliferative activity against human HepG2 cells assessed as inhibition of cell viability at 500 nM after 72 hrs by CCK-8 assay relative to control; assay type: functional; conditions: HepG2, 72 h; summary of the method: as §2
# HepG2 [12] = test: Antiproliferative activity against human HepG2 cells assessed as inhibition of cell viability at 10 uM after 72 hrs by CCK-8 assay relative to control; assay type: functional; conditions: HepG2, 72 h; summary of the method: as §2
# MCF7 [13] = test: Antiproliferative activity against human MCF7 cells assessed as inhibition of cell viability at 500 nM after 72 hrs by CCK-8 assay relative to control; assay type: functional; conditions: MCF7, 72 h; summary of the method: as §2
# MCF7 [14] = test: Antiproliferative activity against human MCF7 cells assessed as inhibition of cell viability at 10 uM after 72 hrs by CCK-8 assay relative to control; assay type: functional; conditions: MCF7, 72 h; summary of the method: as §2
# SiHa [15] = test: Antiproliferative activity against human SiHa cells assessed as inhibition of cell viability at 500 nM after 72 hrs by CCK-8 assay relative to control; assay type: functional; summary of the method: as §2
# SiHa [16] = test: Antiproliferative activity against human SiHa cells assessed as inhibition of cell viability at 10 uM after 72 hrs by CCK-8 assay relative to control; assay type: functional; summary of the method: as §2
# [17] = molecular target: T3, CDK9/cyclin T1 (Homo sapiens); test: Potency index, ratio of ribociclib IC50 to compound IC50 for inhibition of recombinant full-length human CDK9/cyclinT1; assay type: protein-complex assay
# Chain of CDK9/cyclin T1 (O60563 whole entry): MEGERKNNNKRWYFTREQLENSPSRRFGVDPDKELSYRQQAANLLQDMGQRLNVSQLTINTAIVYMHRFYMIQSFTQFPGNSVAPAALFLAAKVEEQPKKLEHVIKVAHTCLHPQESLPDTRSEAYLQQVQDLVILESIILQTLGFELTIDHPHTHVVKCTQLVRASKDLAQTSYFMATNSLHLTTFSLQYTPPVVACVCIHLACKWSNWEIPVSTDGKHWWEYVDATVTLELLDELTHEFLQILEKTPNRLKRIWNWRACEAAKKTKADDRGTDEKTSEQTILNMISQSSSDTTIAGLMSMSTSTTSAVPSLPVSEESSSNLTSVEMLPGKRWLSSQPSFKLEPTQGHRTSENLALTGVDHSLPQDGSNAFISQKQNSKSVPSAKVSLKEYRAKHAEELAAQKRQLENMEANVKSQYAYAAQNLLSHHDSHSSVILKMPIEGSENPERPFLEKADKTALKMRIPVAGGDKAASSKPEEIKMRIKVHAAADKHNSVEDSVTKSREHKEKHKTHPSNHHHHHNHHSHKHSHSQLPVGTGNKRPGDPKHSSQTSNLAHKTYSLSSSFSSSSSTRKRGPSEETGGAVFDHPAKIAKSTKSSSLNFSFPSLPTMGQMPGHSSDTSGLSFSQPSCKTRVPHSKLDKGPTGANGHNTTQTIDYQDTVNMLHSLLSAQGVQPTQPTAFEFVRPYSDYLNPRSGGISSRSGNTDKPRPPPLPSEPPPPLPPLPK
# Chain of CDK9/cyclin T1 (P50750 whole entry): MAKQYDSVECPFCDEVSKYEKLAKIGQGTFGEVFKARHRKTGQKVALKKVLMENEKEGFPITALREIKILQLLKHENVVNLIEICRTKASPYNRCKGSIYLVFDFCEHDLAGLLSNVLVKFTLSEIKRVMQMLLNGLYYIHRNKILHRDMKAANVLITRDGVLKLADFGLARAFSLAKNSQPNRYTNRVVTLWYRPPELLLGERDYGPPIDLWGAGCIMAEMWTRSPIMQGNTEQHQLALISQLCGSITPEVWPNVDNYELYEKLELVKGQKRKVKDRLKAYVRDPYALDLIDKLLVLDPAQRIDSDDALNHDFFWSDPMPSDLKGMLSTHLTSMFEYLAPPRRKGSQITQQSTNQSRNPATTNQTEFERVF
inhibition [1] [%],IC50 (CDK9/cyclin T1) [nM],inhibition [4] [%],inhibition [6] [%],inhibition [8] [%],inhibition [9] [%],inhibition [10] [%],Ratio IC50 [17],SMILES,inhibition at 1 µM (NCI-H1299 [2]) [%],inhibition at 10 µM (NCI-H1299 [3]) [%],inhibition at 10 µM (A549 [5]) [%],inhibition at 1 µM (A549 [7]) [%],inhibition at 0.5 µM (HepG2 [11]) [%],inhibition at 10 µM (HepG2 [12]) [%],inhibition at 0.5 µM (MCF7 [13]) [%],inhibition at 10 µM (MCF7 [14]) [%],inhibition at 0.5 µM (SiHa [15]) [%],inhibition at 10 µM (SiHa [16]) [%]
55,42,61,91,89,,,,CN(C)C(=O)c1cc2cnc(Nc3ccc(C(=O)NCCCCN=C=S)cc3O)nc2n1C1CCCC1,10.7,51.8,41.7,30.3,,,,,,
86,11,81,96,96,72,30,,CN(C)C(=O)c1cc2cnc(Nc3ccc(C(=O)NCCCCCN=C=S)cc3F)nc2n1C1CCCC1,36.1,86.7,15.6,-1.6,,,,,,
86,10,82,97,98,75,41,,CN(C)C(=O)c1cc2cnc(Nc3ccc(C(=O)NCCCN=C=S)cc3F)nc2n1C1CCCC1,9.27,78.5,60.2,16.7,,,,,,
83,12,85,97,99,74,56,,CN(C)C(=O)c1cc2cnc(Nc3ccc(C(=O)NCCCCCCCN=C=S)cc3)nc2n1C1CCCC1,75.7,107,101,73.7,68,89,85,99,90,95
80,15,74,96,98,59,23,,CN(C)C(=O)c1cc2cnc(Nc3cccc(NC(=O)CCCCCCCN=C=S)c3)nc2n1C1CCCC1,50.6,86.9,96.7,44.6,,,,,,
86,9,77,97,97,84,45,> 20,CN(C)C(=O)c1cc2cnc(Nc3ccc(S(=O)(=O)NCCCCCCCN=C=S)cc3)nc2n1C1CCCC1,58.9,83,101,32.6,,,,,,
89,34,78,94,95,68,34,,CN(C)C(=O)c1cc2cnc(Nc3ccc(C(=O)NCCCCCCN=C=S)cc3F)nc2n1C1CCCC1,29.1,77.6,22.9,-11.8,,,,,,
89,6,86,96,97,76,38,,CN(C)C(=O)c1cc2cnc(Nc3ccc(C(=O)NCCCCN=C=S)cc3F)nc2n1C1CCCC1,28.7,78.9,24.4,-7,,,,,,
67,50,52,92,90,60,,,CN(C)C(=O)c1cc2cnc(Nc3ccc(C(=O)NCCCCCCCN=C=S)cc3F)nc2n1C1CCCC1,-9.23,35.8,12.7,0.05,,,,,,
59,33,60,92,91,,,,CN(C)C(=O)c1cc2cnc(Nc3ccc(C(=O)NCCCCCN=C=S)cc3O)nc2n1C1CCCC1,22.6,80.7,30.7,23.1,,,,,,
46,68,68,94,90,,21,,CN(C)C(=O)c1cc2cnc(Nc3ccc(C(=O)NCCCN=C=S)cc3O)nc2n1C1CCCC1,10.3,24.2,73,55.9,,,,,,
98,,92,96,67,101,63,,CN(C)C(=O)c1cc2cnc(Nc3ccc(C(=O)NCCCCCCN=C=S)cc3)nc2n1C1CCCC1,49.4,85,100,35.8,,,,,,
89,9,81,96,98,78,41,> 20,CN(C)C(=O)c1cc2cnc(Nc3ccc(S(=O)(=O)NCCCCCCN=C=S)cc3)nc2n1C1CCCC1,42.4,70.6,101,49.5,,,,,,
72,25,49,95,96,62,,,CN(C)C(=O)c1cc2cnc(Nc3ccc(NC(=O)CCCCCCCN=C=S)cc3F)nc2n1C1CCCC1,7.5,14,94.1,8.65,,,,,,
